According to ChEMBL document CHEMBL1152495, “Synthesis and antimicrobial studies of novel methylene bridged benzisoxazolyl imidazo[2,1-b][1,3,4]thiadiazole derivatives” (2009):
In brackets after ≈: the same amount, converted by molar mass.

Columns and labels:
Assay type in all cases: functional
Staphylococcus aureus [1] = test: Antibacterial activity against Staphylococcus aureus ATCC 25923 at 100 ug/ml after 24 hrs by agar well diffusion method; details: ATCC 25923, 24 h, read-out: IZ
Procedure, shortened: (§1)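 Agar well diffusion on Mueller Hinton agar (20 mL per dish), seeded homogeneously with liquid bacterial culture by spread plating. Samples loaded directly into wells, dimethylformamide as solvent control, ampicillin as reference drug. Plates incubated at 37 °C for 24 h. All determinations done in triplicate.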

Bacillus subtilis [2] = test: Antibacterial activity against Bacillus subtilis ATCC 6633 at 100 ug/ml after 24 hrs by agar well diffusion method; details: ATCC 6633, 24 h, read-out: IZ; procedure, shortened: as §1
Escherichia coli [3] = test: Antibacterial activity against Escherichia coli ATCC 35218 at 100 ug/ml after 24 hrs by agar well diffusion method; details: ATCC 35218, 24 h, read-out: IZ; procedure, shortened: as §1
Pseudomonas aeruginosa [4] = test: Antibacterial activity against Pseudomonas aeruginosa ATCC 10145 at 100 ug/ml after 24 hrs by agar well diffusion method; details: ATCC 10145, 24 h, read-out: IZ; procedure, shortened: as §1
Candida albicans [5] = test: Antifungal activity against Candida albicans at 100 ug/ml after 72 hrs by agar well diffusion method; details: read-out: IZ
Procedure, shortened: (§2)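 Fungi grown on Potato Dextrose Agar (20 mL per dish), seeded homogeneously with liquid culture by spread plating. Samples loaded directly into agar wells, with dimethylformamide as solvent control and clotrimazole as reference drug. Plates incubated at 25 °C for 72 h, triplicate determinations.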

Aspergillus fumigatus [6] = test: Antifungal activity against Aspergillus fumigatus at 100 ug/ml after 72 hrs by agar well diffusion method; details: read-out: IZ; procedure, shortened: as §2
Staphylococcus aureus [7] = test: Antibacterial activity against Staphylococcus aureus ATCC 25923 after 24 hrs by agar well diffusion method; details: ATCC 25923, 24 h; procedure, shortened: as §1
Bacillus subtilis [8] = test: Antibacterial activity against Bacillus subtilis ATCC 6633 after 24 hrs by agar well diffusion method; details: ATCC 6633, 24 h; procedure, shortened: as §1
Escherichia coli [9] = test: Antibacterial activity against Escherichia coli ATCC 35218 after 24 hrs by agar well diffusion method; details: ATCC 35218, 24 h; procedure, shortened: as §1
Pseudomonas aeruginosa [10] = test: Antibacterial activity against Pseudomonas aeruginosa ATCC 10145 after 24 hrs by agar well diffusion method; details: ATCC 10145, 24 h; procedure, shortened: as §1
Candida albicans [11] = test: Antifungal activity against Candida albicans after 72 hrs by agar well diffusion method; procedure, shortened: as §2
Aspergillus fumigatus [12] = test: Antifungal activity against Aspergillus fumigatus after 72 hrs by agar well diffusion method; procedure, shortened: as §2

| SMILES | zone of inhibition at 100 µg/mL (Staphylococcus aureus [1]) [mm] | zone of inhibition at 100 µg/mL (Bacillus subtilis [2]) [mm] | zone of inhibition at 100 µg/mL (Escherichia coli [3]) [mm] | zone of inhibition at 100 µg/mL (Pseudomonas aeruginosa [4]) [mm] | zone of inhibition at 100 µg/mL (Candida albicans [5]) [mm] | zone of inhibition at 100 µg/mL (Aspergillus fumigatus [6]) [mm] | MIC (Staphylococcus aureus [7]) [µg/mL] | MIC (Bacillus subtilis [8]) [µg/mL] | MIC (Escherichia coli [9]) [µg/mL] | MIC (Pseudomonas aeruginosa [10]) [µg/mL] | MIC (Candida albicans [11]) [µg/mL] | MIC (Aspergillus fumigatus [12]) [µg/mL] |
| --- | --- | --- | --- | --- | --- | --- | --- | --- | --- | --- | --- | --- |
| O=c1oc2ccccc2cc1-c1nc2sc(Cc3noc4ccccc34)nn2c1Br | 15 | 10 | 13 | 14 | 14 | 17 | 2 (≈ 4.17 µM) | 3 (≈ 6.26 µM) | 2.5 (≈ 5.22 µM) | 2.5 (≈ 5.22 µM) | 3 (≈ 6.26 µM) | 2.5 (≈ 5.22 µM) |
| O=Nc1c(-c2cc3ccccc3oc2=O)nc2sc(Cc3noc4ccccc34)nn12 | 14 | 15 | 12 | 14 | 15 | 12 | 1.5 (≈ 3.49 µM) | 1.5 (≈ 3.49 µM) | 3 (≈ 6.99 µM) | 2.5 (≈ 5.82 µM) | 3 (≈ 6.99 µM) | 3.5 (≈ 8.15 µM) |
| O=[N+]([O-])c1ccc(-c2cn3nc(Cc4noc5ccccc45)sc3n2)cc1 | 14 | 11 | 13 | 8 | 10 | 11 | 1.5 (≈ 3.97 µM) | 2.5 (≈ 6.62 µM) | 3 (≈ 7.95 µM) | 3.5 (≈ 9.27 µM) | 3.5 (≈ 9.27 µM) | 4 (≈ 10.6 µM) |
| Brc1ccc(-c2nc3sc(Cc4noc5ccccc45)nn3c2Br)cc1 | 13 | 12 | 14 | 16 | 16 | 16 | 2 (≈ 4.08 µM) | 2.5 (≈ 5.1 µM) | 2 (≈ 4.08 µM) | 2 (≈ 4.08 µM) | 2.5 (≈ 5.1 µM) | 2.5 (≈ 5.1 µM) |
| COc1ccc(-c2cn3nc(Cc4noc5ccccc45)sc3n2)cc1 | 10 | 14 | 12 | 11 | 15 | 19 | 3.5 (≈ 9.66 µM) | 2.5 (≈ 6.9 µM) | 3 (≈ 8.28 µM) | 3 (≈ 8.28 µM) | 3 (≈ 8.28 µM) | 2 (≈ 5.52 µM) |
| O=[N+]([O-])c1ccc(-c2nc3sc(Cc4noc5ccccc45)nn3c2Br)cc1 | 11 | 12 | 10 | 11 | 9 | 8 | 2 (≈ 4.38 µM) | 2.5 (≈ 5.48 µM) | 3.5 (≈ 7.67 µM) | 3 (≈ 6.57 µM) | 4 (≈ 8.77 µM) | 4.5 (≈ 9.86 µM) |
| O=Nc1c(-c2ccc([N+](=O)[O-])cc2)nc2sc(Cc3noc4ccccc34)nn12 | 12 | 14 | 9 | 11 | 17 | 11 | 1.5 (≈ 3.69 µM) | 1.5 (≈ 3.69 µM) | 3.5 (≈ 8.61 µM) | 3 (≈ 7.38 µM) | 2.5 (≈ 6.15 µM) | 4 (≈ 9.84 µM) |
| Clc1ccc(-c2cn3nc(Cc4noc5ccccc45)sc3n2)cc1 | 12 | 17 | 18 | 12 | 11 | 16 | 2 (≈ 5.45 µM) | 0.5 (≈ 1.36 µM) | 1.5 (≈ 4.09 µM) | 3 (≈ 8.18 µM) | 3.5 (≈ 9.54 µM) | 1.5 (≈ 4.09 µM) |
| Clc1ccc(-c2nc3sc(Cc4noc5ccccc45)nn3c2Br)cc1 | 17 | 18 | 15 | 12 | 15 | 10 | 1.5 (≈ 3.37 µM) | 0.5 (≈ 1.12 µM) | 2 (≈ 4.49 µM) | 2.5 (≈ 5.61 µM) | 3 (≈ 6.73 µM) | 4 (≈ 8.97 µM) |
| O=Nc1c(-c2ccc(Cl)cc2)nc2sc(Cc3noc4ccccc34)nn12 | 10 | 14 | 13 | 15 | 15 | 17 | 2 (≈ 5.05 µM) | 1.5 (≈ 3.79 µM) | 3 (≈ 7.58 µM) | 2.5 (≈ 6.32 µM) | 3 (≈ 7.58 µM) | 2.5 (≈ 6.32 µM) |
| O=Nc1c(-c2ccccc2)nc2sc(Cc3noc4ccccc34)nn12 | 18 | 13 | 11 | 10 | 13 | 16 | 1 (≈ 2.77 µM) | 2 (≈ 5.53 µM) | 3 (≈ 8.3 µM) | 3 (≈ 8.3 µM) | 3.5 (≈ 9.68 µM) | 2.5 (≈ 6.92 µM) |
| COc1ccc(-c2nc3sc(Cc4noc5ccccc45)nn3c2N=O)cc1 | 13 | 11 | 16 | 8 | 14 | 10 | 1.5 (≈ 3.83 µM) | 3 (≈ 7.66 µM) | 2 (≈ 5.11 µM) | 3.5 (≈ 8.94 µM) | 3 (≈ 7.66 µM) | 4 (≈ 10.2 µM) |
| c1ccc(-c2cn3nc(Cc4noc5ccccc45)sc3n2)cc1 | 16 | 11 | 9 | 9 | 12 | 19 | 1 (≈ 3.01 µM) | 2 (≈ 6.02 µM) | 3.5 (≈ 10.5 µM) | 3.5 (≈ 10.5 µM) | 3.5 (≈ 10.5 µM) | 2 (≈ 6.02 µM) |
| COc1ccc(-c2nc3sc(Cc4noc5ccccc45)nn3c2Br)cc1 | 11 | 18 | 16 | 17 | 10 | 15 | 1.5 (≈ 3.4 µM) | 0.5 (≈ 1.13 µM) | 2 (≈ 4.53 µM) | 2 (≈ 4.53 µM) | 4 (≈ 9.06 µM) | 2.5 (≈ 5.66 µM) |
| Nc1nnc(Cc2noc3ccccc23)s1 | 15 | 15 | 10 | 14 | 14 | 11 | 1.5 (≈ 6.46 µM) | 1 (≈ 4.31 µM) | 3.5 (≈ 15.1 µM) | 2.5 (≈ 10.8 µM) | 3 (≈ 12.9 µM) | 3.5 (≈ 15.1 µM) |
| O=Nc1c(-c2ccc(Br)cc2)nc2sc(Cc3noc4ccccc34)nn12 | 16 | 12 | 14 | 12 | 17 | 15 | 1 (≈ 2.27 µM) | 2.5 (≈ 5.68 µM) | 2 (≈ 4.54 µM) | 3 (≈ 6.81 µM) | 2.5 (≈ 5.68 µM) | 2.5 (≈ 5.68 µM) |
| Brc1c(-c2ccccc2)nc2sc(Cc3noc4ccccc34)nn12 | 18 | 12 | 11 | 16 | 14 | 12 | 1 (≈ 2.43 µM) | 2.5 (≈ 6.08 µM) | 3 (≈ 7.29 µM) | 2 (≈ 4.86 µM) | 3 (≈ 7.29 µM) | 3.5 (≈ 8.51 µM) |
| Brc1ccc(-c2cn3nc(Cc4noc5ccccc45)sc3n2)cc1 | 15 | 18 | 20 | 14 | 22 | 13 | 2.5 (≈ 6.08 µM) | 0.5 (≈ 1.22 µM) | 1 (≈ 2.43 µM) | 2.5 (≈ 6.08 µM) | 2 (≈ 4.86 µM) | 3.5 (≈ 8.51 µM) |
| O=c1oc2ccccc2cc1-c1cn2nc(Cc3noc4ccccc34)sc2n1 | 13 | 15 | 10 | 10 | 20 | 13 | 3 (≈ 7.49 µM) | 1 (≈ 2.5 µM) | 3.5 (≈ 8.74 µM) | 3 (≈ 7.49 µM) | 2.5 (≈ 6.24 µM) | 3.5 (≈ 8.74 µM) |
| CC1(C)S[C@@H]2[C@H](NC(=O)[C@H](N)c3ccccc3)C(=O)N2[C@H]1C(=O)O [AMPICILLIN] | 19 | 18 | 16 | 17 | – | – | 1 (≈ 2.86 µM) | 0.5 (≈ 1.43 µM) | – | 2 (≈ 5.72 µM) | – | – |
| Clc1ccccc1C(c1ccccc1)(c1ccccc1)n1ccnc1 [CLOTRIMAZOLE] | – | – | – | – | 22 | 20 | – | – | – | – | 2 (≈ 5.8 µM) | 2 (≈ 5.8 µM) |
